Here are results for two compounds from ChEMBL document CHEMBL3102831 (Bioorg Med Chem Lett, 2014).

Calls of active or inactive are those of the source. No cut-off for these calls is given here.

In test [1] the test system is HCT-116. Put plainly: Induction of apoptosis in human HCT116 cells assessed as activation of caspase 3 and 8 after 24 hrs by RT-PCR analysis. The class given is functional, cell-based.
Test [2] deals with HCT-116. Briefly: Cell cycle arrest in human HCT116 cells assessed as accumulation at S phase at 5 uM after 48 hrs using propidium iodide staining by FACS analysis (reference value: 36.84%). The class given is functional. For orientation: Flow cytometry measures light scatter and fluorescence of single cells or particles in a stream.
In test [3] the test system is HCT-116. Put plainly: Cell cycle arrest in human HCT116 cells assessed as accumulation at G2 phase at 5 uM after 48 hrs using propidium iodide staining by FACS analysis (reference value: 24.09%). The class given is functional.
In test [4] the test system is HCT-116. Briefly: Induction of apoptosis in human HCT116 cells assessed as viable cells at 3 uM after 24 hrs using annexin V-FITC/propidium iodide by flow cytometry (reference value: 90%). The following applies: HCT-116, 24 h, read-out: Activity. The class given is functional.
In test [5] the test system is HCT-116. Put plainly: Induction of apoptosis in human HCT116 cells assessed as necrotic cells at 3 uM after 24 hrs using annexin V-FITC/propidium iodide by flow cytometry (reference value: 2.8%). The class given is functional.
Test [6] deals with HCT-116. Put plainly: Induction of apoptosis in human HCT116 cells assessed as change in mitochondrial membrane potential at 3 to 5 uM after 24 hrs by JC-1 staining. The class given is functional, cell-based. The method in brief: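 HCT116 cells were exposed for 24 h at 3 and 5 µM, with untreated 24 h controls, then stained with JC-1. Monomer and J-aggregates were excited at 514 and 585 nm. Emission was collected at 515–545 nm (green) and 570–600 nm (red), and cells were imaged by fluorescence microscopy.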

In test [7] the test system is HCT-116. Briefly: Induction of apoptosis in human HCT116 cells assessed as apoptotic morphology at 3 to 5 uM after 24 hrs by Hoechst […] staining. The class given is functional, cell-based. The method in brief:
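HCT116 cells were treated with compound at 3 and 5 µM for 24 h, alongside 24 h untreated controls. Cells were stained with Hoechst 33258 and examined by fluorescence microscopy. Bright blue nuclei from chromatin condensation and karyopyknosis were scored as apoptotic, and uniform light blue nuclei as live.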

For test [8], the system named is DNA. Briefly: Binding affinity to calf thymus DNA at 1.5 x 10^-5 M by circular dichroism analysis. The following applies: Bos taurus. The class given is nucleic-acid assay. The gist of the method:
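Circular dichroism spectra recorded on ct-DNA at 1.5 × 10^-4 M, alone and with compound at 1.5 × 10^-5 M. Spectra compared with and without compound.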
For orientation: CD spectra are sensitive to the conformation of chiral molecules.

Test [9] has as its system DNA. Put plainly: Binding affinity to calf thymus DNA at compound and GelRed ratio 1:1 to 9:1 by fluorescence emission spectra analysis. The following applies: Bos taurus. The class given is nucleic-acid assay. The gist of the method:
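Competitive displacement assay. GelRed was pre-incubated with ct-DNA for 30 min at [GelRed]/[DNA] = 1:10, then titrated with compound. Emission was read around 590 nm with 350 nm excitation. Quenching constant Kq was obtained by linear Stern–Volmer fitting.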

The subject of test [10] is DNA. Briefly: Binding affinity to calf thymus DNA at DNA and compound ratio 1:1 to 6:1 by UV-vis absorption spectra analysis. The class given is nucleic-acid assay. The following applies: Bos taurus.
A further test has as its system HUVEC. Put plainly: Cytotoxicity against human HUVEC after 48 hrs by MTT assay. The class given is cell-based. In general terms: Tetrazolium assays rely on reduction of a dye to a coloured formazan, in cell work by metabolically active cells.
Test [11] deals with HCT-116. Briefly: Cytotoxicity against human HCT116 cells after 48 hrs by MTT assay. The following applies: HCT-116, 48 h. The class given is functional, cell-based.
A short description of test [12]: Cytotoxicity against human SPCA2 cells after 48 hrs by MTT assay. The class given is functional, cell-based. The following applies: SPCA2, 48 h.
A further test has as its system HeLa. Briefly: Cytotoxicity against human HeLa cells after 48 hrs by MTT assay. The class given is functional, cell-based.
A further test concerns CNE. Put plainly: Cytotoxicity against human CNE cells after 48 hrs by MTT assay. The class given is functional, cell-based.
Another test has as its system HepG2. Put plainly: Cytotoxicity against human HepG2 cells after 48 hrs by MTT assay. The class given is functional, cell-based. The following applies: HepG2, 48 h.
Test [13] has as its system HCT-116. Briefly: Induction of apoptosis in human HCT116 cells assessed as late apoptotic cells at 3 uM after 24 hrs using annexin V-FITC/propidium iodide by flow cytometry (reference value: 3.3%). The class given is functional.
Test [14] deals with HCT-116. Put plainly: Induction of apoptosis in human HCT116 cells assessed as early apoptotic cells at 3 uM after 24 hrs using annexin V-FITC/propidium iodide by flow cytometry (reference value: 3.9%). The class given is functional.
Test [15] concerns HCT-116. Put plainly: Induction of apoptosis in human HCT116 cells assessed as necrotic cells at 5 uM after 24 hrs using annexin V-FITC/propidium iodide by flow cytometry (reference value: 2.8%). The class given is functional.
For test [16], the system named is HCT-116. Put plainly: Induction of apoptosis in human HCT116 cells assessed as viable cells at 5 uM after 24 hrs using annexin V-FITC/propidium iodide by flow cytometry (reference value: 90%). The class given is functional. The following applies: HCT-116, 24 h, read-out: Activity.
Test [17] deals with HCT-116. Briefly: Induction of apoptosis in human HCT116 cells assessed as late apoptotic cells at 5 uM after 24 hrs using annexin V-FITC/propidium iodide by flow cytometry (reference value: 3.3%). The class given is functional.
The subject of test [18] is HCT-116. Put plainly: Induction of apoptosis in human HCT116 cells assessed as early apoptotic cells at 5 uM after 24 hrs using annexin V-FITC/propidium iodide by flow cytometry (reference value: 3.9%). The class given is functional.
In test [19] the test system is HCT-116. Put plainly: Cell cycle arrest in human HCT116 cells assessed as accumulation at G1 phase at 3 uM after 48 hrs using propidium iodide staining by FACS analysis (reference value: 39.08%). The class given is functional.
Test [20] relates to HCT-116. Put plainly: Cell cycle arrest in human HCT116 cells assessed as accumulation at S phase at 3 uM after 48 hrs using propidium iodide staining by FACS analysis (reference value: 36.84%). The class given is functional.
Test [21] relates to HCT-116. Briefly: Cell cycle arrest in human HCT116 cells assessed as accumulation at G1 phase at 5 uM after 48 hrs using propidium iodide staining by FACS analysis (reference value: 39.08%). The class given is functional.
Test [22] has as its system HCT-116. Put plainly: Cell cycle arrest in human HCT116 cells assessed as accumulation at G2 phase at 3 uM after 48 hrs using propidium iodide staining by FACS analysis (reference value: 24.09%). The class given is functional.
The test system of test [23] is DNA. Briefly: Binding affinity to F32T oligonucleotide DNA assessed as change in melting temperature by FRET assay.
In test [24] the test system is HCT-116. Briefly: Cytotoxicity against human HCT116 cells. The class given is functional, cell-based.
The nature of test [25]: Cytotoxicity against human COLO320DM cells. The class given is functional, cell-based. The following applies: COLO 320DM.

Regarding `CCOP(=O)(OCC)C(NC(=O)c1cc(O)c2c(c1)C(=O)c1cccc(O)c1C2=O)c1cccc(OC)c1` (stereo unspecified), the Activity entry was “Dose-dependent effect” with HCT-116 [1]; 32.44% in the test with HCT-116 [2]; 17.9% with HCT-116 [3]; 4% in the test with HCT-116 [5]; 10.5% in the test with HCT-116 [13]; 32.5% in the test on HCT-116 [14]. The Activity in the test on HCT-116 [15] came out at 2.6%; in the test with HCT-116 [17] it was 6.5%; in the test on HCT-116 [18], 33.5%; in the test on HCT-116 [19], 45.26%; in the test with HCT-116 [20], 34.66%; in the test with HCT-116 [21] it was 49.67%. Moreover, the Activity in the test with HCT-116 [22] stood at 20.09%. Also, in the test with HCT-116 [4], the viability at 3 µM came out at 53%. In addition, the result in the test on HCT-116 [6], in the test with HCT-116 [7] and in the test with DNA [8] was Active. In the test with DNA [9], the Kq is 1660. Also, the Kb in the test on DNA [10] came to 1.03 ×10⁴ /M. In addition, the IC50 with HUVEC is > 100 µM; in the test on HCT-116 [11] it was 5.32 µM; in test [12], 28.3 µM; in the test on HeLa, 19.3 µM; in the test with CNE, 24.1 µM; in the test with HepG2, 22.1 µM. For the same compound, the viability at 5 µM in the test with HCT-116 [16] turned out to be 57.5%. Further, the ΔTm in the test on DNA [23] is 3.1 °C.
As to `O=C(O)c1cc(O)c2c(c1)C(=O)c1cccc(O)c1C2=O` [RHEIN], the IC50 in the test with HUVEC was found to be 89.7 µM; with HCT-116 [24], 135 µM; in test [25] it was 62.5 µM. The ΔTm with DNA [23] was determined as 2 °C.

The term IC50 denotes the point on the concentration scale where inhibition reaches its midpoint. Read a high IC50 as weaker potency in that assay. Usually ΔTm stands for the change in melting temperature against a reference sample.
